{"data": "Experimental data gathered from unrelated publications", "PIP4K2C": "Phosphatidylinositol 5-phosphate 4-kinase type-2 gamma (PIP4K2C, Homo sapiens, UniProt Q8TBX8)", "MAPK9": "Mitogen-activated protein kinase 9 (MAPK9, Homo sapiens, UniProt P45984)", "note": "Protocols differ between the studies behind these lines. pEC50, pIC50, pKd, pKi: −log10 of the molar value."}
{"SMILES": "C[C@@]12CCC(=O)N1c1cc(Nc3ncc(Cl)c(-c4cccc(-c5ccccc5)c4)n3)cnc1OC2", "target": "PIP4K2C", "test": "binding", "endpoint": "pKd", "value": 9.35}
{"SMILES": "Nc1ncc2c(n1)-c1c([nH]c3ccc(C#CC4CC4)cc13)CCCC2", "target": "PIP4K2C", "test": "binding, competition with immobilised ligand", "endpoint": "pKd", "value": 5.19}
{"SMILES": "Nc1ccn([C@@H]2O[C@H](COP(=O)(O)OP(=O)(O)OP(=O)(O)O)[C@@H](O)[C@H]2O)c(=O)n1", "target": "virB (Shigella flexneri, UniProt P0A247)", "test": "binding, ITC", "endpoint": "pKd", "value": 5.03}
{"SMILES": "COc1ccc2c(Oc3ccc4c(C(=O)Nc5ccccc5N)cccc4c3)ccnc2c1", "target": "MAPK9", "test": "enzyme activity, inhibitor", "endpoint": "pIC50", "value": "< 6.30"}
{"SMILES": "CC(C)C[C@H](NC(=O)[C@H](Cc1ccccc1)NC(=O)[C@H](Cc1ccc(O)cc1)NC(=O)CNC(=O)[C@H](CCCNC(=N)N)NC(=O)[C@H](CO)NC(=O)[C@H](CCC(N)=O)NC(=O)[C@H](CO)NC(=O)[C@H](C)NC(=O)[C@H](Cc1ccccc1)NC(=O)[C@@H]1CCCN1C(=O)[C@H](CO)NC(=O)[C@H](CCC(N)=O)NC(=O)[C@H](Cc1ccccc1)NC(=O)[C@H](CCC(=O)O)NC(=O)[C@H](CCC(=O)O)NC(=O)[C@H](CC(=O)O)NC(=O)[C@@H](NC(=O)[C@H](CCCNC(=N)N)NC(=O)[C@@H](N)Cc1ccccc1)C(C)C)C(=O)N[C@@H](Cc1ccccc1)C(=O)N[C@@H](CCCNC(=N)N)C(=O)N1CCC[C@H]1C(=O)N[C@@H](CCCNC(=N)N)C(=O)N[C@@H](CC(N)=O)C(N)=O", "target": "Neuromedin-U receptor 1 (NMUR1, Homo sapiens, UniProt Q9HB89)", "test": "inositol phosphate, agonist", "endpoint": "pEC50", "value": 9.91}
{"SMILES": "CC(C)(C)CC(C)(C)c1ccc(O)cc1", "target": "Estrogen receptor beta (ESR2, Homo sapiens, UniProt Q92731)", "test": "reporter gene, agonist, luciferase", "endpoint": "pEC50", "value": 6.71}
{"SMILES": "Cc1cnc(-c2ccc(-c3ccc(NC(=O)Nc4c(F)cc(F)cc4F)cc3F)c3c2C(=O)NC3)[nH]1", "target": "Proto-oncogene tyrosine-protein kinase receptor Ret (RET, Homo sapiens, UniProt P07949)", "test": "binding, competition with immobilised ligand", "endpoint": "pKd", "value": 8.03}
{"SMILES": "O=C(/C=C/c1ccc(O)c2c1[C@H](C(=O)O[C@H](Cc1ccc(O)c(O)c1)C(=O)O)[C@@H](c1ccc(O)c(O)c1)O2)O[C@H](Cc1ccc(O)c(O)c1)C(=O)O", "target": "Platelet glycoprotein 4 (CD36, Homo sapiens, UniProt P16671)", "test": "binding, SPR", "endpoint": "pKd", "value": 5.43}
{"SMILES": "CN1CC(Oc2cnc(C#N)cc2-c2ccn3nc(NC(=O)C4CC4)cc3c2)C1", "target": "Tyrosine-protein kinase Lck (LCK, Homo sapiens, UniProt P06239)", "test": "enzyme activity, inhibitor", "endpoint": "pKi", "value": 6.66}
{"SMILES": "CCOc1cc(-c2nncn2C)ccc1Nc1ncc2cc(C)nc(NCC(C)(C)C)c2n1", "target": "MAPK9", "test": "binding, competition with immobilised ligand", "endpoint": "pKd", "value": 7.13}
{"SMILES": "CC1(C)[C@@H](O)CC[C@]2(C)[C@H]3C(=O)C=C4[C@@H]5C[C@@](C)(C(=O)O)CC[C@]5(C)CC[C@@]4(C)[C@]3(C)CC[C@@H]12", "target": "Peroxiredoxin-2 (PRDX2, Homo sapiens, UniProt P32119)", "test": "binding, SPR", "endpoint": "pKd", "value": 4.52}
{"SMILES": "Cc1cc2nc3c(=O)[nH]c(=O)nc-3n(C[C@H](O)[C@H](O)[C@H](O)COP(=O)(O)OP(=O)(O)OC[C@H]3O[C@@H](n4cnc5c(N)ncnc54)[C@H](O)[C@@H]3O)c2cc1C", "target": "Alpha-crystallin B chain (CRYAB, Homo sapiens, UniProt P02511)", "test": "binding", "conditions": "lysate", "endpoint": "pKd", "value": 6.82}
